Results taken from ChEMBL document CHEMBL5247671, “Design and Synthesis of Pyrazole-Based Macrocyclic Kinase Inhibitors Targeting BMPR2” (ACS Med Chem Lett, 2023).

Legend:
[1] = molecular target: Vascular endothelial growth factor receptor 1 (Homo sapiens) (UniProt P17948); test: Binding affinity to recombinant FLT1 (unknown origin) assessed as change in melting temperature at 10 uM by DSF assay
Procedure, shortened: (§1)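 Differential scanning fluorimetry on an in-house panel of 90 recombinant kinases. Stabilization is read as the shift in melting temperature (ΔTm) relative to ligand-free protein. Staurosporine served as the positive control, and binding was also compared against its ΔTm.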

[2] = molecular target: Serine/threonine-protein kinase 24 (Homo sapiens) (UniProt Q9Y6E0); test: Inhibition of recombinant MST3 (unknown origin) at 10 uM by DSF assay relative to staurosporine; procedure, shortened: as §1
[3] = molecular target: Glycogen synthase kinase-3 beta (Homo sapiens, UniProt P49841); test: Binding affinity to recombinant GSK3B (unknown origin) assessed as change in melting temperature at 10 uM by DSF assay; procedure, shortened: as §1
[4] = molecular target: T1, Tyrosine-protein kinase Mer (Homo sapiens) (UniProt Q12866); test: Binding affinity to recombinant MERTK (unknown origin) assessed as change in melting temperature at 10 uM by DSF assay; procedure, shortened: as §1
T1 sequence (whole entry): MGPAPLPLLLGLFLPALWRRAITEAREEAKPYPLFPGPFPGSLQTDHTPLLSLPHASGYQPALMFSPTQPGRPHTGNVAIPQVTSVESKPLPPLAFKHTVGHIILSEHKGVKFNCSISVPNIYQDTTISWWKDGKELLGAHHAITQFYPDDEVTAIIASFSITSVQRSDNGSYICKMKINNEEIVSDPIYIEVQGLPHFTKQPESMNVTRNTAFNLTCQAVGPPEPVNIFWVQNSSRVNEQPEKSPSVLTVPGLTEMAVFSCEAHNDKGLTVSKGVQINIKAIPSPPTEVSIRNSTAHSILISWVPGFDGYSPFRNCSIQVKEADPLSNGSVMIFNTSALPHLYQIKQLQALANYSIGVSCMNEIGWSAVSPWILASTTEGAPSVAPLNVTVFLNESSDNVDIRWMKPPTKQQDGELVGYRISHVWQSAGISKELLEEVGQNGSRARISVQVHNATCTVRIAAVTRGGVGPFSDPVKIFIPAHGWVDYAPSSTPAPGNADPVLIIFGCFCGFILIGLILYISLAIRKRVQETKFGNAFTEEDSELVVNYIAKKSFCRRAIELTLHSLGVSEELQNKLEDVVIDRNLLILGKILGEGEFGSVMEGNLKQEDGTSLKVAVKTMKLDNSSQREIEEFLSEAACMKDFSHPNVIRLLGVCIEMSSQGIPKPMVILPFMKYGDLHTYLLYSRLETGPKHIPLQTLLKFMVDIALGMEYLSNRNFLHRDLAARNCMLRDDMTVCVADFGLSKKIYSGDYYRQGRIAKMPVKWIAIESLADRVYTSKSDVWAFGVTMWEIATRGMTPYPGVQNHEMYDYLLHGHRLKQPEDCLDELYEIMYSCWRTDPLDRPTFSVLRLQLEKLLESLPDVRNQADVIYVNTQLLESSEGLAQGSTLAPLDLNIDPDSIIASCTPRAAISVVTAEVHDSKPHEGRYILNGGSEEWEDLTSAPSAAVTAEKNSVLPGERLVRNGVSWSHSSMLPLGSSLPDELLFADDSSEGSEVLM

[5] = molecular target: T2, MAP/microtubule affinity-regulating kinase 4 (Homo sapiens) (UniProt Q96L34); test: Binding affinity to recombinant MARK4 (unknown origin) assessed as change in melting temperature at 10 uM by DSF assay; procedure, shortened: as §1
T2 sequence (whole entry): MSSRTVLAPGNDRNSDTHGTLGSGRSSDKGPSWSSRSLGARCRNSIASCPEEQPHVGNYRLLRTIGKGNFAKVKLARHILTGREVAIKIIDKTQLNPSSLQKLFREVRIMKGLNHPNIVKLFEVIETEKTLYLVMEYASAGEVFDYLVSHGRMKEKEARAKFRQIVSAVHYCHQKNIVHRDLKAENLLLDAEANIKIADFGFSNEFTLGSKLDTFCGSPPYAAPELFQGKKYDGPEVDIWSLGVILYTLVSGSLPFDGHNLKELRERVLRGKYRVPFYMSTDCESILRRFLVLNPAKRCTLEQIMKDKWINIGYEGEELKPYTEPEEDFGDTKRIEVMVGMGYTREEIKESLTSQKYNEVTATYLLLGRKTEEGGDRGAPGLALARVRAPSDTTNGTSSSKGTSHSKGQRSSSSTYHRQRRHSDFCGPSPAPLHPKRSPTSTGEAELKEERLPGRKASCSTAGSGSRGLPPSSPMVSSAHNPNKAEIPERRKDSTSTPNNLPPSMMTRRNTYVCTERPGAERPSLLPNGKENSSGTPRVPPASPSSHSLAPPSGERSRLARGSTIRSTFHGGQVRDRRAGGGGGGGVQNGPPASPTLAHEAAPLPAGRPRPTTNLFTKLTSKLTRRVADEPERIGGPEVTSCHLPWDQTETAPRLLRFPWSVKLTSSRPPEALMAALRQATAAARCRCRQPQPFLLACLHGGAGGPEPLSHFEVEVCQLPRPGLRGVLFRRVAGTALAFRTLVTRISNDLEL

Sequence of Glycogen synthase kinase-3 beta (P49841 whole entry, looked up): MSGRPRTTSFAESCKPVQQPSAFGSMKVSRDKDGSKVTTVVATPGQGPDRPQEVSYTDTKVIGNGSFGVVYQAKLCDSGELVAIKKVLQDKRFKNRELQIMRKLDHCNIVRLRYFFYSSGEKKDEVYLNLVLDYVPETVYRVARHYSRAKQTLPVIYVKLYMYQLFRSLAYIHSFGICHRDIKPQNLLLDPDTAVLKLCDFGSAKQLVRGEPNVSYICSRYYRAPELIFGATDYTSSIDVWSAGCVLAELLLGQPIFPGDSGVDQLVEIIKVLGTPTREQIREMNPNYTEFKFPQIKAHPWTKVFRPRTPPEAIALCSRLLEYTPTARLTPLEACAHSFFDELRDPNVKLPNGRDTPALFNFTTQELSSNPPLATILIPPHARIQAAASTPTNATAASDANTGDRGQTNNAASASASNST
Sequence of Vascular endothelial growth factor receptor 1 (Homo sapiens) (P17948 whole entry): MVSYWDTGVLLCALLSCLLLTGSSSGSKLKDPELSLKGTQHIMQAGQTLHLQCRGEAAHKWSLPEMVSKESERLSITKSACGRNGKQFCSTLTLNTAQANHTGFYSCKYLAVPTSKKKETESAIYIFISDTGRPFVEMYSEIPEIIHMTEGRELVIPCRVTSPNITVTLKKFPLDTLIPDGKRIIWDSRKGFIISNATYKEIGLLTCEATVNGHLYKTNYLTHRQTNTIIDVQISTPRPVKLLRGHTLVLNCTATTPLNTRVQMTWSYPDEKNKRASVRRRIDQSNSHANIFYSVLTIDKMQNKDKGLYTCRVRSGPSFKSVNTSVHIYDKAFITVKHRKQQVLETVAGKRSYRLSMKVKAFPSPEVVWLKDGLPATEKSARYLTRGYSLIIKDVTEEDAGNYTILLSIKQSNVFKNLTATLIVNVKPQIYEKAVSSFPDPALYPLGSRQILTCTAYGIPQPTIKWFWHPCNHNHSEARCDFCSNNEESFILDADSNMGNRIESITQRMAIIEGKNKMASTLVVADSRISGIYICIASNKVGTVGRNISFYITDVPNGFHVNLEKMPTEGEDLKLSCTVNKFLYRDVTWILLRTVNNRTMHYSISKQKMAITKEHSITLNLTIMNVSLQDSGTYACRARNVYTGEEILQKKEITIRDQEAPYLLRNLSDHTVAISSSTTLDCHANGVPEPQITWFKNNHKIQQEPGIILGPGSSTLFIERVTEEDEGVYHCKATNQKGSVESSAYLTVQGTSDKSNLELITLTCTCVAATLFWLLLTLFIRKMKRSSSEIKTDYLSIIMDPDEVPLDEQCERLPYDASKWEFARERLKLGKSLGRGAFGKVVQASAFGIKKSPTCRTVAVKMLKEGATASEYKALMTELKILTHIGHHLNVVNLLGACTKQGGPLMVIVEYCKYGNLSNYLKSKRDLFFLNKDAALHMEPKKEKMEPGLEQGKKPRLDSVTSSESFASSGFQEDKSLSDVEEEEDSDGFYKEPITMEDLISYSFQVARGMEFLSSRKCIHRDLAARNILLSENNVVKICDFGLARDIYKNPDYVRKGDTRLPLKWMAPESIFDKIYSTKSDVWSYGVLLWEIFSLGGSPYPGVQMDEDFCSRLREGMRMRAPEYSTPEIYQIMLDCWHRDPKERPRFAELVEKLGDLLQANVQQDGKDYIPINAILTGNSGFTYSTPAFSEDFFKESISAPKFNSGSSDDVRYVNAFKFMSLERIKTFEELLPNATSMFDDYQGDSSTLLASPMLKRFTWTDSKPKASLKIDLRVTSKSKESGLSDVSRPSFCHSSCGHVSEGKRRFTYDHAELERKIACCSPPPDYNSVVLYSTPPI
Sequence of Serine/threonine-protein kinase 24 (Homo sapiens) (Q9Y6E0 whole entry, looked up): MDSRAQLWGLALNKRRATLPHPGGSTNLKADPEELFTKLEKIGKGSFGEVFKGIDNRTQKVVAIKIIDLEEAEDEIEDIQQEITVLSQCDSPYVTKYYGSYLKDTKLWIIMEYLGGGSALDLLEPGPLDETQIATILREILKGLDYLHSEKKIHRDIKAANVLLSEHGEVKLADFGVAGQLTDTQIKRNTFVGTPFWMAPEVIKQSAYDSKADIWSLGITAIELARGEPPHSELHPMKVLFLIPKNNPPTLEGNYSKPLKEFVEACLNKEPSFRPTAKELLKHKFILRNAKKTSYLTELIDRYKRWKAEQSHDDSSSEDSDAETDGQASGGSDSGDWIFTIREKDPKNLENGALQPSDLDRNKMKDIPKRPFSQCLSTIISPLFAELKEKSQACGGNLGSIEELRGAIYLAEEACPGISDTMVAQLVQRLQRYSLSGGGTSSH

In the case of O=C1NCCc2ccc(cc2)Nc2nccc(n2)Nc2cc1[nH]n2, the ΔTm [1] was 4.2 °C, the inhibition [2] was 44% and the ΔTm [3] was 8.4 °C. For the same compound, the ΔTm [4] was 3.2 °C and the ΔTm [5] was 3.8 °C.
